pIC50: −log10 of the molar value.

One experiment concerns T84. Kind of experiment: Inhibition of Escherichia coli heat stable toxin A-stimulated cGMP accumulation in human T84 cells at 50 uM pretreated 10 mins before 250 nM toxin challenge measured after 10 mins of induction by ELISA. Format: cell-based. An outline of the steps: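 T84 cells preincubated 10 min with test compound, then left unstimulated (basal) or stimulated with 250 nM STa for 10 min; cGMP extracted and quantified by ELISA. Each plate included a vehicle control, and percent inhibition was calculated per plate.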
In general terms: An ELISA detects its analyte on a solid surface through an enzyme-linked reagent.
By inhibition is commonly meant the change of the read-out against control, counted positive when it falls. Regarding `CC1=C(C(=O)Nc2ccccc2)C(c2cc(C(F)(F)F)cc(C(F)(F)F)c2)c2c(n(C)c(=O)n(C)c2=O)N1` (centres undefined), the inhibition came out at 22%.

With `Cn1c2c(c(=O)n(C)c1=O)C(c1cc(F)cc(C(F)(F)F)c1)C1=C(N2)c2ccccc2C1=O` (centres undefined), the inhibition stood at 93%.

Regarding `Cn1c2c(c(=O)n(C)c1=O)C(c1ccc(F)c(F)c1F)C1=C(N2)c2ccccc2C1=O` (centres undefined), the inhibition amounted to 62%.

In the case of `Cn1c2c(c(=O)n(C)c1=O)C(c1cccc(C(F)(F)F)c1)C1=C(N2)c2ccccc2C1=O` (centres undefined), the inhibition is 73%.

As for `CC1=C(C(=O)Nc2nccs2)C(c2cccc(Br)c2)c2c(n(C)c(=O)n(C)c2=O)N1` (centres undefined), the inhibition was 11%.

For `O=C1C2=C(Nc3[nH]c(=O)[nH]c(=O)c3C2c2cc(C(F)(F)F)cc(C(F)(F)F)c2)c2ccccc21` (centres undefined), the inhibition came out at 56%.

Consider `Cn1c2c(c(=O)n(C)c1=O)C(c1cccc(F)c1)C1=C(N2)c2ccccc2C1=O` (centres undefined), for which the inhibition turned out to be 63%.

As to `Cn1c(=O)c2c(-c3cccc(Br)c3)c3c(nc2n(C)c1=O)-c1ccccc1C3=O`, the inhibition came out at 2%.

For `Cn1c2c(c(=O)n(C)c1=O)C(c1ccccc1)C1=C(N2)c2ccccc2C1=O` (centres undefined), the inhibition came out at 7%.

`Cn1c2c(c(=O)[nH]c1=O)C(c1cc(F)cc(C(F)(F)F)c1)C1=C(N2)c2ccccc2C1=O` (centres undefined): the inhibition is -6%.

On to `Cn1c2c(c(=O)n(C)c1=O)C(c1cc(F)cc(F)c1F)C1=C(N2)c2ccccc2C1=O` (centres undefined), for which the inhibition is 42%.

For the molecule `Cn1c2c(c(=O)n(C)c1=O)C(c1cccc(Br)c1)C1=C(N2)c2ccccc2C1=O` (centres undefined), the inhibition is 86%.

Take `Cn1c2c(c(=O)n(C)c1=O)C(c1cccc(Br)c1)C1=C(CCC1=O)N2` (centres undefined): the inhibition came out at 56%.

As for `Cn1c2c(c(=O)n(C)c1=O)C(c1cccc(C#N)c1)C1=C(N2)c2ccccc2C1=O` (centres undefined), the inhibition was determined as 23%.

As for `Cn1c2c(c(=O)n(C)c1=O)C(c1cc(F)cc(F)c1)C1=C(N2)c2ccccc2C1=O` (centres undefined), the inhibition came out at 63%.

For `Cn1c2c(c(=O)n(C)c1=O)C(c1cccc(C(F)(F)F)c1F)C1=C(N2)c2ccccc2C1=O` (centres undefined), the inhibition came to 80%.

`O=C1C2=C(Nc3[nH]nc(-c4ccsc4)c3C2c2cc(C(F)(F)F)cc(C(F)(F)F)c2)c2ccccc21` (centres undefined): the inhibition was -2%.

Consider `CC1=C(C(N)=O)C(c2cc(C(F)(F)F)cc(C(F)(F)F)c2)c2c(n(C)c(=O)n(C)c2=O)N1` (centres undefined), for which the inhibition was found to be 8%.

For `CC(C)C(=O)N1C2=C(C(=O)c3ccccc32)C(c2ccc(Cl)cc2)c2c1n(C)c(=O)n(C)c2=O` (centres undefined), the inhibition came out at 22%.

Turning to `Cn1c2c(c(=O)[nH]c1=O)C(c1cccc(Br)c1)C1=C(N2)c2ccccc2C1=O` (centres undefined), the inhibition is 1%.

Regarding `Cn1c2c(c(=O)n(C)c1=O)C(c1ccc(O)c(O)c1)C1=C(N2)c2ccccc2C1=O` (centres undefined), the inhibition came to 26%.

Consider `Cn1c2c(c(=O)[nH]c1=O)C(c1cc(C(F)(F)F)cc(C(F)(F)F)c1)C1=C(N2)c2ccccc2C1=O` (centres undefined), for which the inhibition was determined as 19%.

Regarding `Cn1c2c(c(=O)n(C)c1=O)C(c1cccc(Br)c1)C1=C(CC(c3ccco3)CC1=O)N2` (centres undefined), the inhibition was found to be 2%.

Turning to `Cn1c2c(c(=O)n(C)c1=O)C(c1cc(C(F)(F)F)cc(C(F)(F)F)c1)C1=C(N2)c2ccccc2C1=O` (centres undefined), the inhibition was 93%.

Turning to `Cn1c2c(c(=O)n(C)c1=O)C(c1ccc(F)c(F)c1F)C1=C(CC(c3ccco3)CC1=O)N2` (centres undefined), the inhibition was -3%.

As for `COc1cc(C2C3=C(Nc4c2c(=O)n(C)c(=O)n4C)c2ccccc2C3=O)ccc1O` (centres undefined), the inhibition turned out to be 29%.

System in a further experiment: not listed separately
In words: Inhibition of Escherichia coli heat stable toxin A-stimulated cGMP accumulation in human T84 cells pretreated 10 mins before 1 nM toxin challenge measured after 10 mins of induction by ELISA. Format: cell-based.
The term pIC50 denotes −log10 of the IC50, conventionally taken in molar units. As for `Cn1c2c(c(=O)n(C)c1=O)C(c1cc(F)cc(C(F)(F)F)c1)C1=C(N2)c2ccccc2C1=O` (centres undefined), the negative-log IC50 (pIC50) was 5.47.

Take `Cn1c2c(c(=O)n(C)c1=O)C(c1cccc(Br)c1)C1=C(N2)c2ccccc2C1=O` (centres undefined): the pIC50 is 5.02.

In the case of `Cn1c2c(c(=O)n(C)c1=O)C(c1cc(C(F)(F)F)cc(C(F)(F)F)c1)C1=C(N2)c2ccccc2C1=O` (centres undefined), the negative-log IC50 (pIC50) was 5.60.

For the origin of these results see ChEMBL document CHEMBL1158412, “Novel pyridopyrimidine derivatives as inhibitors of stable toxin a (STa) induced cGMP synthesis” (Bioorg Med Chem Lett, 2009).
